Source: ChEMBL document CHEMBL1138555, “N-acylated and N,N'-diacylated imidazolidine-2-thione derivatives and N,N'-diacylated tetrahydropyrimidine-2(1H)-thione analogues: synthesis and antiproliferative activity” (Eur J Med Chem, 2009)

Assays:
[1] = tested on: MT4; test: Antiproliferative activity against human MT4 cells assessed as reduction of growth by MTT assay; format: functional, cell-based
Method in brief: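 MT-4 lymphoblastoid T cells (ATCC) in RPMI 1640 with 10% FCS, penicillin/streptomycin, checked for mycoplasma. 1 × 10⁴ mock-infected cells per well with serial dilutions from a 100 mM DMSO stock. Incubated 4 days at 37 °C, viable cells counted by MTT. IC50 versus untreated controls by linear regression. Mean of three separate experiments.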

[2] = tested on: CCRF-CEM; test: Growth inhibition of human CCRF-CEM cells after 48 hrs by sulforhodamine B assay; format: functional
Method in brief: (§1)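 NCI screen panel. Five 10-fold concentrations from 10^-4 to 10^-8 M. Exposure for the last 48 h of a 72 h incubation. Growth estimated by sulforhodamine B protein assay. GI50 is the concentration giving 50% growth inhibition. Where that level was not reached or was exceeded, the value is given as above or below the highest or lowest concentration tested.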

[3] = tested on: HL-60(TB); test: Growth inhibition of human HL-60(TB) cells after 48 hrs by sulforhodamine B assay; format: functional; conditions: HL-60, 48 h
Method in brief: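 NCI 60-cell-line screen protocol: cells exposed to compound at five 10-fold dilutions from 10^-4 to 10^-8 M for the last 48 h of a 72 h incubation. Sulforhodamine B protein assay estimated viability/growth. GI50 (50% growth inhibition) derived; where not reached or exceeded, reported as greater or less than the highest or lowest concentration tested.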

[4] = tested on: K562; test: Growth inhibition of human K562 cells after 48 hrs by sulforhodamine B assay; format: functional; conditions: K562, 48 h; method in brief: as §1
[5] = tested on: MOLT-4; test: Growth inhibition of human MOLT4 cells after 48 hrs by sulforhodamine B assay; format: functional; conditions: MOLT-4, 48 h; method in brief: as §1
[6] = Growth inhibition of human […] cells after 48 hrs by sulforhodamine B assay; format: functional; method in brief: as §1
[7] = tested on: SR; test: Growth inhibition of human SR cells after 48 hrs by sulforhodamine B assay; format: functional
Method in brief: (§2)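 NCI in vitro panel screen. Compounds tested at five 10-fold dilutions, 10^-4 to 10^-8 M. Cells in 96-well plates were exposed for the last 48 h of a 72 h incubation. Viability/growth was read by sulforhodamine B protein assay. GI50 is the concentration giving 50% growth inhibition. Values beyond the tested range are reported as greater or less than the maximum or minimum concentration.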

[8] = tested on: A549; test: Growth inhibition of human A549 cells after 48 hrs by sulforhodamine B assay; format: functional; conditions: A549, 48 h; method in brief: as §1
[9] = tested on: EKVX; test: Growth inhibition of human EKVX cells after 48 hrs by sulforhodamine B assay; format: functional; method in brief: as §1
[10] = tested on: HOP-62; test: Growth inhibition of human HOP62 cells after 48 hrs by sulforhodamine B assay; format: functional; conditions: HOP-62, 48 h; method in brief: as §1
[11] = tested on: HOP-92; test: Growth inhibition of human HOP92 cells after 48 hrs by sulforhodamine B assay; format: functional; conditions: HOP-92, 48 h; method in brief: as §1
[12] = tested on: NCI-H23; test: Growth inhibition of human NCI-H23 cells after 48 hrs by sulforhodamine B assay; format: functional; conditions: NCI-H23, 48 h; method in brief: as §1
[13] = tested on: NCI-H322M; test: Growth inhibition of human NCI-H322M cells after 48 hrs by sulforhodamine B assay; format: functional; method in brief: as §1
[14] = tested on: NCI-H460; test: Growth inhibition of human NCI-H460 cells after 48 hrs by sulforhodamine B assay; format: functional; conditions: NCI-H460, 48 h; method in brief: as §1
[15] = tested on: COLO 205; test: Growth inhibition of human COLO205 cells after 48 hrs by sulforhodamine B assay; format: functional; conditions: COLO 205, 48 h; method in brief: as §1
[16] = tested on: HCT-116; test: Growth inhibition of human HCT116 cells after 48 hrs by sulforhodamine B assay; format: functional; conditions: HCT-116, 48 h; method in brief: as §1
[17] = tested on: HCT-15; test: Growth inhibition of human HCT15 cells after 48 hrs by sulforhodamine B assay; format: functional; conditions: HCT-15, 48 h; method in brief: as §1
[18] = tested on: HT-29; test: Growth inhibition of human HT-29 cells after 48 hrs by sulforhodamine B assay; format: functional; conditions: HT-29, 48 h; method in brief: as §1
[19] = tested on: KM12; test: Growth inhibition of human KM12 cells after 48 hrs by sulforhodamine B assay; format: functional; conditions: KM12, 48 h; method in brief: as §1
[20] = tested on: SW-620; test: Growth inhibition of human SW620 cells after 48 hrs by sulforhodamine B assay; format: functional; conditions: SW-620, 48 h; method in brief: as §2
[21] = tested on: SF-268; test: Growth inhibition of human SF268 cells after 48 hrs by sulforhodamine B assay; format: functional; conditions: SF-268, 48 h; method in brief: as §1
[22] = tested on: SF-295; test: Growth inhibition of human SF295 cells after 48 hrs by sulforhodamine B assay; format: functional; conditions: SF-295, 48 h; method in brief: as §1
[23] = tested on: SNB-19; test: Growth inhibition of human SNB19 cells after 48 hrs by sulforhodamine B assay; format: functional; conditions: SNB-19, 48 h; method in brief: as §2
[24] = tested on: SNB-75; test: Growth inhibition of human SNB75 cells after 48 hrs by sulforhodamine B assay; format: functional; conditions: SNB-75, 48 h; method in brief: as §2
[25] = tested on: U-251; test: Growth inhibition of human U251 cells after 48 hrs by sulforhodamine B assay; format: functional; conditions: U-251, 48 h; method in brief: as §2
[26] = tested on: LOX IMVI; test: Growth inhibition of human LOXIMVI cells after 48 hrs by sulforhodamine B assay; format: functional; method in brief: as §1
[27] = tested on: Malme-3M; test: Growth inhibition of human MALME-3M cells after 48 hrs by sulforhodamine B assay; format: functional; method in brief: as §1
[28] = tested on: M14; test: Growth inhibition of human M14 cells after 48 hrs by sulforhodamine B assay; format: functional; conditions: M14, 48 h; method in brief: as §1
[29] = tested on: SK-MEL-28; test: Growth inhibition of human SK-MEL-28 cells after 48 hrs by sulforhodamine B assay; format: functional; conditions: SK-MEL-28, 48 h; method in brief: as §1
[30] = tested on: SK-MEL-5; test: Growth inhibition of human SK-MEL-5 cells after 48 hrs by sulforhodamine B assay; format: functional; conditions: SK-MEL-5, 48 h; method in brief: as §1
[31] = tested on: UACC-62; test: Growth inhibition of human UACC62 cells after 48 hrs by sulforhodamine B assay; format: functional; conditions: UACC-62, 48 h; method in brief: as §2
[32] = tested on: OVCAR-3; test: Growth inhibition of human OVCAR-3 cells after 48 hrs by sulforhodamine B assay; format: functional; conditions: OVCAR-3, 48 h; method in brief: as §1
[33] = tested on: OVCAR-4; test: Growth inhibition of human OVCAR4 cells after 48 hrs by sulforhodamine B assay; format: functional; conditions: OVCAR-4, 48 h; method in brief: as §1
[34] = tested on: OVCAR-8; test: Growth inhibition of human OVCAR8 cells after 48 hrs by sulforhodamine B assay; format: functional; conditions: OVCAR-8, 48 h; method in brief: as §1
[35] = tested on: SK-OV-3; test: Growth inhibition of human SKOV3 cells after 48 hrs by sulforhodamine B assay; format: functional; conditions: SK-OV-3, 48 h; method in brief: as §1
[36] = tested on: 786-0; test: Growth inhibition of human 786-0 cells after 48 hrs by sulforhodamine B assay; format: functional; conditions: 786-0, 48 h; method in brief: as §1
[37] = tested on: ACHN; test: Growth inhibition of human ACHN cells after 48 hrs by sulforhodamine B assay; format: functional; method in brief: as §1
[38] = tested on: CAKI-1; test: Growth inhibition of human Caki1 cells after 48 hrs by sulforhodamine B assay; format: functional; conditions: CAKI-1, 48 h; method in brief: as §1
[39] = tested on: SN12C; test: Growth inhibition of human SN12C cells after 48 hrs by sulforhodamine B assay; format: functional; method in brief: as §2
[40] = tested on: TK-10; test: Growth inhibition of human TK10 cells after 48 hrs by sulforhodamine B assay; format: functional; conditions: TK-10, 48 h; method in brief: as §2
[41] = tested on: UO-31; test: Growth inhibition of human UO31 cells after 48 hrs by sulforhodamine B assay; format: functional; conditions: UO-31, 48 h; method in brief: as §2
[42] = tested on: PC-3; test: Growth inhibition of human PC3 cells after 48 hrs by sulforhodamine B assay; format: functional; conditions: PC-3, 48 h; method in brief: as §1
[43] = tested on: DU-145; test: Growth inhibition of human DU145 cells after 48 hrs by sulforhodamine B assay; format: functional; conditions: DU-145, 48 h; method in brief: as §1
[44] = tested on: MDA-MB-231; test: Growth inhibition of human MDA-MB-231 cells after 48 hrs by sulforhodamine B assay; format: functional; conditions: MDA-MB-231, 48 h; method in brief: as §1
[45] = tested on: MDA-MB-435; test: Growth inhibition of human MDA-MB-435 cells after 48 hrs by sulforhodamine B assay; format: functional; conditions: MDA-MB-435, 48 h; method in brief: as §1
[46] = tested on: BT-549; test: Growth inhibition of human BT549 cells after 48 hrs by sulforhodamine B assay; format: functional; conditions: BT-549, 48 h; method in brief: as §1
[47] = tested on: T47D; test: Growth inhibition of human T47D cells after 48 hrs by sulforhodamine B assay; format: functional; method in brief: as §2

CCOC(=O)/C(=C/N1CCN(C(=O)c2ccco2)C1=S)C(=O)c1ccccc1
IC50 [1]: 4 µM | GI50 [2]: 15.6 µM | GI50 [3]: 14.9 µM | GI50 [4]: 17.7 µM | GI50 [5]: 19.6 µM | GI50 [6]: 12.4 µM | GI50 [7]: 2.4 µM | GI50 [8]: 11.6 µM | GI50 [9]: 9.5 µM | GI50 [10]: 17.3 µM | GI50 [11]: 23 µM | GI50 [12]: 7.7 µM | GI50 [13]: 14.2 µM | GI50 [14]: 4.9 µM | GI50 [15]: 19.2 µM | GI50 [16]: 8.9 µM | GI50 [17]: 6.3 µM | GI50 [18]: 19.2 µM | GI50 [19]: 10.1 µM | GI50 [20]: 7.9 µM | GI50 [21]: 7.2 µM | GI50 [22]: 16.4 µM | GI50 [23]: 35.6 µM | GI50 [24]: 46 µM | GI50 [25]: 11.5 µM | GI50 [26]: 6.5 µM | GI50 [27]: 13.3 µM | GI50 [28]: 8.9 µM | GI50 [29]: 22.2 µM | GI50 [30]: < 0.005 µM | GI50 [31]: 7.6 µM | GI50 [32]: 20.2 µM | GI50 [33]: 31 µM | GI50 [34]: 11.7 µM | GI50 [35]: 20 µM | GI50 [36]: 12.9 µM | GI50 [37]: 8.5 µM | GI50 [38]: 15.9 µM | GI50 [39]: 8.1 µM | GI50 [40]: 12.4 µM | GI50 [41]: 10 µM | GI50 [42]: 19.4 µM | GI50 [43]: 8 µM | GI50 [44]: 10.8 µM | GI50 [45]: 14.4 µM | GI50 [46]: 9 µM | GI50 [47]: 4.1 µM
